Pemphigus Ab inh: blocks pemphigus antibody binding to human desmoglein-3; AID 588358; hit rate 0.48% among 310,000; P32926; DSG3-coupled beads, scFv-anti-DSG3-GFP binding, flow cytometry; active compounds read low; binding (percent of control), % at 10 µM;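 active = binding more than 3 SD below its plate's average and above zero; inconclusive = below that plate limit but binding exactly zero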;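 note: hits lower antibody fragment binding to DSG3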
Target sequence (P32926 whole entry, looked up, the tested form may be a part): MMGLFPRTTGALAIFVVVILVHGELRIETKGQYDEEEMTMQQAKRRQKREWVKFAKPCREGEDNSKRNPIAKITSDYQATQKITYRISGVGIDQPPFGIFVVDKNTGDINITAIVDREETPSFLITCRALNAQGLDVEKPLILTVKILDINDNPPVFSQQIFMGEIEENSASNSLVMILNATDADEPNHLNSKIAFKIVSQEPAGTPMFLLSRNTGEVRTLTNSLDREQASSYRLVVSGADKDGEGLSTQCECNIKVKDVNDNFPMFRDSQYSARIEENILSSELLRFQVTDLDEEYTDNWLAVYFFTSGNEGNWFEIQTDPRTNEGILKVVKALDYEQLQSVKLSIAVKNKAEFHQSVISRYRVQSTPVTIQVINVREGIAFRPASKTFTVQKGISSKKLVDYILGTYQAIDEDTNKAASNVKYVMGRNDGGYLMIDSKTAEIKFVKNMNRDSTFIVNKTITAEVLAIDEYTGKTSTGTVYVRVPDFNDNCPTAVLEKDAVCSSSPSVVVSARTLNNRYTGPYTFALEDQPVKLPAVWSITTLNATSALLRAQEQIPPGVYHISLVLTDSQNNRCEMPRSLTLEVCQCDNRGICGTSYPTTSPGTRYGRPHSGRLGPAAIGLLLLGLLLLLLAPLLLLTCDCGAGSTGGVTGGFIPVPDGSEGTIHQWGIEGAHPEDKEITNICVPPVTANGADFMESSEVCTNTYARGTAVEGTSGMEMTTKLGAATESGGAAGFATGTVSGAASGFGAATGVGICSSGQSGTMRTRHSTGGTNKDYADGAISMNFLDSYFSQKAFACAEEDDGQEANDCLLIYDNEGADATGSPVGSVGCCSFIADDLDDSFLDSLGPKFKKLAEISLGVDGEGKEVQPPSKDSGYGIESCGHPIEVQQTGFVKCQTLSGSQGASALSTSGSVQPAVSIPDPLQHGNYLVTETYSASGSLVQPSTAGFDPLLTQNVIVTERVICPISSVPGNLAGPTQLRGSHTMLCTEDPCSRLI
Myeloid diff MLP: myeloid differentiation induction; ER-HoxA9 myeloid progenitors, lysozyme-GFP differentiation, flow cytometry; AID 624256; calls only at 10 µM; hit rate 1% among 360,000;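 active = normalized GFP-positive differentiation at or above the plate's own cutoff, the solvent-only control mean plus 3 SD; inconclusive = no clear call, values can overlap the other calls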;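 note: cells exposed to compound for four days before flow analysis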
Vif inh: inhibitors of HIV Vif | HEK293T cells, Vif self-association by quenched fluorescence, imaging, 24 h | inhibition, % at 7.49 µM | hit rate 0.35% among 340,000; in the data active = inhibition above about 50%, passing the limit was not always enough; inconclusive = no clear call, values can overlap the other calls; inactive = below about 31%
T cell modulator: T cell immune modulators affecting CD8 T cell-vesicle binding | 2C CD8+ T cell-vesicle binding, flow cytometry; active compounds read low | response (vesicle binding), % at 7 µM | hit rate 0.068% among 330,000;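 active = response, share of CD8 T cells binding vesicles, and their 90th percentile fluorescence all below set limits, cut at about 80% in these data, passing the limit was not always enough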;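 note: values below 100% mean blocked vesicle binding to the CD8+ T cells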
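material = purified 2C TCR transgenic mouse naive CD8+ T cells | controls = Unloaded micro-vesicles (low), QL9 vesicles with 0.7% DMSO (high) | detection = cytometric PE anti-B7-1 and Alexa647 anti-CD8 signals after 1% paraformaldehyde fixation | incubation = binding step 1.5 h, 37 °C, antibody labelling 20 min, ice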
The depositor's hits bear a star; i = inactive; ? = inconclusive; · = no result given; + = active, no number. In the library only some 1.7% were active in any assay of this set; here they are far more common.

SMILES	Pemphigus Ab inh	Myeloid diff MLP	Vif inh	T cell modulator
CCCCn1c(=N)n(CC(O)COc2cccc(C)c2)c2ccccc21 (stereo unspecified)	121	+	-33	349
O=C(CN1C(=O)S/C(=C\c2ccccc2)C1=O)NNC(=O)c1ccccc1O	104	i	·	457
COc1ccccc1Cc1c(-c2ccc(C)cc2)nc2cc(C)c(Br)c(C)n12	·	i	·	·
CCOc1ccc(S(=O)(=O)Nc2cccc(C(=O)N(C)CC(=O)Nc3ccc(OC)cc3)c2)cc1	·	i	72*	·
C#CCOCCOCCOCCNc1nc(N2CCOCC2)nc(N2CCN(C(=O)CCCCCCCCCCNC(=O)[C@@H]([C@H](C)CC)n3cc(CCCCCN)nn3)CC2)n1	100	+	4	283
CCOC(=O)C1=CCN(S(=O)(=O)c2ccccc2C)C1c1cccc(Br)c1 (stereo unspecified)	·	i	-13	·
CCOC(=O)c1sc(=NC(=O)c2ccccc2Br)n(C)c1C	68*	i	-3	390
Clc1ccc(SCCCCN2CCOCC2)cc1	106	i	·	374
Cc1cccc(NC(=O)CN(CC2CCCO2)C(=O)c2cc3ccccc3o2)c1C (stereo unspecified)	104	i	9	·
COC(=O)Cn1cc(/C=C/c2cc[n+](C)cc2)c2ccccc21	160	+	i	940
CNC(=O)C1CCC(=O)N1Cc1c[nH]c2ccccc12 (stereo unspecified)	·	i	4	·
Cc1nnc2ccc(-c3cccc(NS(=O)(=O)c4cc(F)ccc4F)c3)nn12	103	i	71*	590
CC(C)N(CCNC(=O)c1nn(Cc2ccccc2)c(=O)c2ccccc12)C(C)C	·	i	-4	0.0*
COC(=O)c1cc(NCc2c(F)cccc2Cl)ccc1N1CCOCC1	103	i	-19	298
O=C(/C=C/c1cc[n+](CC(=O)c2ccc3cccc4c3c2CC4)cc1)c1ccc2cccc3c2c1CC3	63*	+	1	149
CN1/C(=C\C=C2/SC(=S)NC2=O)C(C)(C)c2ccccc21	115	+	i	i
NS(=O)(=O)c1cccc(NC(=O)c2cccc(Oc3ccccc3)c2)c1	100	+	15	224
CCCCCc1nc2c(C#N)c(-c3ccc(Cl)cc3)ccn2n1	101	+	1	126
Nc1nc2ccc([N+](=O)[O-])cc2[nH]1	88	i	-4	113
COc1ccc(CC(=O)NCc2n[nH]c(=S)n2-c2cccc(C)c2)cc1	100	i	2	171
CCCCN(C)CCNC(=O)c1cc2c(-c3ccccc3F)nn(C)c2s1	304	+	-8	114
COc1cc2[nH]c(=S)nc(NCc3ccccn3)c2cc1OC	112	+	4	·
CCCCS(=O)CC(CS(=O)CCCC)OC(=O)c1ccc(C)cc1 (stereo unspecified)	45*	i	·	289
O=C(Cn1cnc2ccccc21)Nc1cccc(S(=O)(=O)N2CCCC2)c1	·	i	-24	357
C#CC1(NC(=S)Nc2cccc(OC)c2)CCCCC1	107	i	12	·
SMILES	Pemphigus Ab inh	Myeloid diff MLP	Vif inh	T cell modulator
O=C(Cn1cnc2c(cnn2-c2ccccc2)c1=O)N1CCN(c2ccc(F)cc2)CC1	86*	i	-2	245
CC(=O)c1sc2nc(-c3cccs3)cc(C(F)(F)F)c2c1N	142	+	-57	214
COc1cccc(/C(O)=C/c2nc3ccc(C(=O)NCCc4cccc(C)c4)cc3[nH]c2=O)c1	96	+	-2	468
Nc1ncnc2oc(-c3ccco3)c(-c3ccco3)c12	52*	i	·	407
O=C1CCCc2cc3c(ccc4ccccc43)cc21	120	i	-11	·
Cc1ccc2cc(-c3noc(C4CCCCC4)n3)c(=O)[nH]c2c1	-18*	i	·	554
NS(=O)(=O)c1ccc(N/N=C/c2ccc3c(c2)OCO3)c([N+](=O)[O-])c1	31*	i	-1	108
CCN=c1scc(-c2ccccc2)n1/N=C/c1ccccn1	85	+	1	313
NNC(=O)c1cccc(COc2ccc(Br)cc2)c1	111	+	-6	233
O=C(/C=C/c1ccccc1)c1ccc2c(c1)OCCCCO2	·	i	2	463
C=CCN=c1scc(-c2ccccc2)n1/N=C/c1ccccn1	114	+	-5	213
CCN1/C(=C\C(=S)Nc2ccccc2)Sc2ccccc21	93	?	-19	276
CC(C)COC(=O)N1CCCCC1c1cc(C(=O)Nc2ccccc2)no1 (stereo unspecified)	·	i	-1	·
Brc1ccc(C2Nc3cccc4cccc(c34)N2)cc1	114	+	8	·
Nc1ccc2nc(-c3cccc(-c4nc5ccc(N)cc5[nH]4)n3)[nH]c2c1	102	+	-3	308
CC[C@]12c3[nH]c4ccccc4c3CCN1C(=O)C(CC(=O)NCCc1ccccn1)C[C@@H]2C(=O)N1CCN(C(=O)c2ccco2)CC1 (stereo partly specified)	113	i	-5	350
Clc1ccc(/C=N/NC2=Nc3cccc4cccc2c34)cc1	103	+	4	397
Fc1ccc(C2Nc3cccc4cccc(c34)N2)cc1	103	i	1	316
COc1ccc(OCc2cccc(C(=O)NN)c2)cc1	102	+	1	289
COc1ccccc1N1C(=O)c2cccc3c(N(C)CCO)ccc(c23)C1=O	108	i	80*	185
CN(C)c1ccc(-c2ccnc3c2CC(C)(C(=O)NCc2cccc(Cl)c2)O3)cc1 (stereo unspecified)	·	i	-6	·
O=C(CCl)N1c2ccccc2Oc2ccc3ccccc3c21	94	+	8	·
CCN1CCN(c2cc(=O)n(-c3cc(Cl)ccc3C)c(=O)[nH]2)CC1	93	i	58*	294
CCOc1ccc(C(=O)OCC(=O)Nc2cc(S(=O)(=O)N3CCOCC3)ccc2N2CCOCC2)cc1	-19*	i	0	·
CCN(C)C1CN(Cc2cn(Cc3ccc(C(F)(F)F)cc3)nn2)S(=O)(=O)C1 (stereo unspecified)	·	i	·	·
SMILES	Pemphigus Ab inh	Myeloid diff MLP	Vif inh	T cell modulator
O=C(COC(=O)c1ccc(O)cc1O)Nc1ccc2ccccc2c1	96	i	0	903
CCNC(=O)C1(C)CCCN(CCOc2ccc(Cl)cc2)C1 (stereo unspecified)	·	i	·	·
COc1cc(NC(=O)Nc2nc(C(N)C3CCCCC3)cs2)cc(OC)c1OC (stereo unspecified)	·	i	·	·
O=C(/C=C/c1ccccc1)c1c[nH]c2ccccc12	64*	i	-8	336
CCCCNC(=O)c1nc(-c2cccnc2)oc1-c1ccc(OC(F)(F)F)cc1	·	i	·	·
CCc1c(C)nc(SCC(=O)Nc2nc(-c3ccc(OC)cc3)cs2)[nH]c1=O	101	i	0	53*
COc1cc(C(=O)N(Cc2ccccc2)c2cccc(C)c2)ccc1OCC(=O)N1CCOCC1	94	i	·	·
O=[N+]([O-])c1ccc(S(=O)(=O)CC2CSc3nc4ccccc4n32)cc1 (stereo unspecified)	-10*	i	1	212
O=C1NC(=S)NC1=Cc1ccco1	78*	i	7	·
